# Measurements from different studies.
# Lines come from different studies, so protocols differ.
SMILES,cell line,assay,setting,measurement,result
C=CC(=O)N1CCN(c2nc(=O)n(-c3c(C)ccnc3C(C)C)c3nc(-c4c(O)cccc4F)c(F)cc23)[C@@H](C)C1,Calu-1,"cell growth or viability, ATP luminescence",,IC50,7.75 nM
CC1(C)CCC(CN2CCN(c3ccc(C(=O)NS(=O)(=O)c4ccc(NCC5CCOCC5)c([N+](=O)[O-])c4)c(Oc4cnc5[nH]ccc5c4)c3)CC2)=C(c2ccc(Cl)cc2)C1,SU-DHL-8,"cell growth or viability, ATP luminescence",48 h,IC50,5380 nM
C=C(F)C(=O)N1CCN(c2nc(OC[C@@H]3CCCN3C)nc3c2CCN(c2cccc4cccc(Cl)c24)C3)C[C@@H]1CC#N,Calu-1,"cell growth or viability, ATP luminescence",3D culture,IC50,40.9 nM
CN(C)C(=O)c1cc2cnc(Nc3ccc(N4CCNCC4)cn3)nc2n1C1CCCC1,human Neutrophil,"reactive oxygen species, inhibitor",,IC50,1670 nM
O=C(O)c1ccc2c(c1)nc(Nc1cccc(Cl)c1)c1ccncc12,NCI-H226,"cell growth or viability, resazurin",48 h,IC50,14200 nM
O=C(O)c1cccnc1Nc1cccc(C(F)(F)F)c1,NCI-H226,"cell growth or viability, CCK-8",72 h,GI50,> 40000 nM
C=CC(=O)NC1CCN(c2ncc3ncnc(Nc4ccc(Oc5ccc6c(c5)ncn6C)c(C)c4)c3n2)CC1,Hs766T,cell growth or viability,,EC50,1150 nM
CC(C)c1ccccc1[C@@H]1CCCN1C1CC2(CCN(c3ccc(C(=O)NS(=O)(=O)c4ccc(NC[C@H]5CC[C@](C)(O)CC5)c([N+](=O)[O-])c4)c(Oc4cnc5[nH]ccc5c4)c3)CC2)C1,MINO,"cell growth or viability, ATP luminescence",48 h,IC50,13 nM
C=CC(=O)c1cccnc1Nc1cc(C(F)(F)F)ccc1OCc1ccccc1,NCI-H226,"cell growth or viability, CCK-8",72 h,GI50,12800 nM
